Screening results (PubChem)
Hits are enriched below; roughly 1.6% of the tested compounds scored in any of these assays.
Diaphorase act: activates diaphorase or chemically reduces, flagging diaphorase assay artifacts. actives 0.005% (n = 190,000). activation factor at 20 µM. Diaphorase/resazurin coupled assay, resorufin fluorescence, 16 min; hits give high values; 1 = vehicle wells, 0 = NADH-free wells. AID 1229;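 active = diaphorase activity raised at least twofold by the compound at 20 µM; inactive = activation factor below 2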
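Assay system: Purified diaphorase enzyme from Clostridium kluyveri | Amount: Enzyme 0.07 U/mL final | Dosing: Compound 20 µM once, DMSO 1% | Timing: 16 min reaction at room temperature | Detection: Fluorescence, excitation 544 nm and emission 590 nm | Evaluation: Higher resorufin formation from activation or reduction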
ABCG2 block: blocks JC-1 efflux by human ABCG2 transporter; Q9UNQ0; IgMXP3 cells, flow cytometry; actives 0.1% (n = 190,000); inhibition, % at 6.6 µM;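 active = inhibition above 80%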;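 also: 0% = DMSO and 100% = nicardipine control wells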
Target sequence (Q9UNQ0 whole entry, looked up): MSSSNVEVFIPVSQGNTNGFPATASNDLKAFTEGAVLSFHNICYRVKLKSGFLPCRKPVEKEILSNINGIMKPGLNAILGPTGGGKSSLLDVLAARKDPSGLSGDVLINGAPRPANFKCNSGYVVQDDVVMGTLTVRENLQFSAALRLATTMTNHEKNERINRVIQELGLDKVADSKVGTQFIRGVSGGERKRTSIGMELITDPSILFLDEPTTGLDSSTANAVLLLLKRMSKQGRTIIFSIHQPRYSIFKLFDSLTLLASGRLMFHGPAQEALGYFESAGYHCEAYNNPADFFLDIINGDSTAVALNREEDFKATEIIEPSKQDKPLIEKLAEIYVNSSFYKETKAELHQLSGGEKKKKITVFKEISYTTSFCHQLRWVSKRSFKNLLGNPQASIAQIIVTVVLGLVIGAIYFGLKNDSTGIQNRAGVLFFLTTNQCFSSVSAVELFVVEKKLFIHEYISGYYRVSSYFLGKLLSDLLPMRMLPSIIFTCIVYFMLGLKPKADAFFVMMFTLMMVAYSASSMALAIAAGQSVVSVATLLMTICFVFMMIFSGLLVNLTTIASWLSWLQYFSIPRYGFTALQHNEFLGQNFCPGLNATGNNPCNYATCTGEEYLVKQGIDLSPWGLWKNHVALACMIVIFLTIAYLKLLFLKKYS
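Measure – % inhibition of efflux relative to nicardipine and DMSO · Test system – ABCG2 IgMXP3 and barcoded ABCB1 CCRF-Adr cell mix · Control set – nicardipine as high control, DMSO as low control · Compound – one concentration, 6.6 µM final · Signal – flow cytometry of retained JC-1 fluorescence · Timing – 10 min exposure at 25 °C with rotation, no wash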
NCF1 inh: blocks human p47phox regulatory protein of NADPH oxidases; actives 0.53% (n = 220,000); p47phox/p22phox peptide binding, fluorescence polarization, 2 h; inhibition, % at 24.7 µM; AID 1274;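 active = inhibition above about 30%, limit read from the data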;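 also: 0% = p47phox with labelled peptide and 100% = labelled peptide alone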
Efa HMGR inh: inhibitors of class II HMG-CoA reductase from Enterococcus faecalis. inhibition, % at 10 µM. actives 0.41% (n = 190,000). purified E. faecalis HMGR, NADPH absorbance 340 nm kinetic. AID 1066;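 active = inhibition above a set limit, the median over all tested compounds plus 3 SD, cut at about 9.5% in these data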;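 also: enzyme runs in reverse so mevalonate oxidation gives rising NADPH absorbance; 0% = complete reaction with DMSO and 100% = background rate lacking mevalonate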
ABCB1 inh: human ABCB1 inhibition, ABCG2 as counter-screen; CCRF-Adr cells, JC-1 efflux, flow cytometry; inhibition, % at 6.6 µM; actives 0.067% (n = 190,000); AID 1326; in the data active = inhibition above about 40%;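 also: 0% = vehicle and 100% = reference inhibitor; higher value means more JC-1 retained so stronger ABCB1 efflux block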
Diaphorase inh: counter-screen for diaphorase-based assays: diaphorase inhibitors and chemical oxidizers | diaphorase resazurin-to-resorufin fluorescence, NADH, 16 min; bacterial (C. kluyveri) enzyme, not human | inhibition, % at 20 µM | actives 0.69% (n = 190,000) | AID 1217;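 active = primary screen inhibition at 20 µM above a set limit, cut at about 50% in these data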;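 also: plate controls were DMSO with full reaction for no effect and wells lacking NADH for full effect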
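Test system: diaphorase enzyme from Clostridium kluyveri; amount: diaphorase at 0.14 U/mL in enzyme working solution; detection: fluorescence of resorufin formed from resazurin, Ex 544/Em 590 nm; times: reaction incubation of 16 min at room temperature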
* = called active by the depositor; x = not tested or not shown.

SMILES | Diaphorase act | ABCG2 block | NCF1 inh | Efa HMGR inh | ABCB1 inh | Diaphorase inh
C=CCC1C=C(C)CC(CC=C)N1 (stereo unspecified) | 1.1 | -3 | 8 | 13* | -1 | -5
COC(=O)c1cc2n3ccccc3c(C)c(-c3ccccc3)c-2c1C(=O)OC | 0.4 | 7 | 53* | 1 | 1 | 57*
O=C1C=C(O)c2cccc(O)c2C1=O | x | x | -3 | x | x | x
C/C(CC(=O)NC1C2CC3CC(C2)CC1C3)=N\NC(=O)Cc1cccs1 (stereo unspecified) | 0.9 | 8 | -11 | -2 | 0 | 13
Cc1nnc(SCC(=O)N2CCCC2)n(N)c1=O | 1.1 | 0 | 1 | 10* | 0 | -7
CN(Cc1cccs1)C(=O)CSc1nnnn1C | 1 | 8 | 7 | 2 | 2 | 5
Cc1cccc(CNc2ccc(C(CC(N)=O)NC(=O)c3ccccc3)cc2[N+](=O)[O-])c1 (stereo unspecified) | x | x | -6 | x | x | x
O=c1cc2[nH]c3ccccc3c(=O)n2nc1-c1ccccc1 | 0.3 | 2 | -24 | 3 | 0 | 66*
CC(=O)Nc1ccc(S(=O)(=O)N2CCN(c3ccccn3)CC2)cc1 | 0.8 | 4 | -8 | 4 | 1 | 16
CCOC(=O)C(=O)N1CCN(CC)CC1 | 0.9 | 0 | -4 | 2 | 0 | 12
Cc1ccc(S(=O)(=O)/N=C(/NC(=S)Nc2ccccc2)c2ccccc2)cc1 | 0.9 | -1 | -25 | -2 | 0 | 7
CSc1cccc(NC(=O)CCC(=O)O)c1 | 0.9 | 1 | 71* | 1 | 0 | 7
COc1ccc(/C=C/C(=O)NC(=S)NNC(=O)c2cccs2)cc1OC | x | x | -1 | x | x | x
O=C(CSc1nnc(NC2CCCCC2)s1)Nc1ccc2c(c1)C(=O)c1ccccc1C2=O | 0.6 | -9 | -16 | 1 | -1 | 44
Cc1cccc(-n2nc3c(c2NC(=O)c2ccco2)CS(=O)C3)c1C (stereo unspecified) | 1 | 1 | x | -1 | 0 | -1
Cc1cc(C)n2nc(SCC(=O)c3ccc[nH]3)nc2n1 | 0.8 | 2 | -1 | 0 | 0 | 25
Oc1c(CN2CCCCC2)cc(Br)c2cccnc12 | 0.4 | 0 | -1 | 4 | 0 | 57*
Cc1oc2c(c1C(=O)c1ccccc1)C(=O)C(=O)c1ccccc1-2 | 0.4 | 5 | -2 | 1 | 1 | 58*
O=[N+]([O-])c1ccccc1N/N=C/c1cccc(O)c1O | x | x | -8 | x | x | x
Cc1sc2ncnc(SCC(=O)N(C(C)C)C(C)C)c2c1C | 1 | 2 | 2 | 11* | 1 | -1
O=C(N/N=C\c1ccc(-c2ccccc2[N+](=O)[O-])o1)C1COc2cc3ccccc3cc2O1 (stereo unspecified) | 0.4 | 8 | -18 | -2 | 0 | 64*
Cc1cc(C(=O)NC(C)Cc2ccccc2)cc(C)c1[N+](=O)[O-] (stereo unspecified) | 0.3 | 5 | -8 | 1 | 0 | 69*
COCCn1nnnc1C(c1cccs1)N1CCCC(C)C1 (stereo unspecified) | 0.9 | 0 | -3 | -6 | 0 | 11
CN(CCO)c1cc(NCCCN2CCC(Cc3ccccc3)CC2)c2nonc2c1[N+](=O)[O-] | 0.9 | 1 | 1 | 14* | 1 | 7
COC(=O)N/N=C/c1cn(Cc2ccccc2Cl)c2ccccc12 | 0.8 | 1 | -7 | -2 | x | 21
SMILES | Diaphorase act | ABCG2 block | NCF1 inh | Efa HMGR inh | ABCB1 inh | Diaphorase inh
COC(=O)c1ccc(NC(=O)CSc2n[nH]c(-c3ccncc3)n2)cc1 | 0.7 | 0 | -8 | -1 | 0 | 32
COc1cccc(-c2cc(C(=O)Nc3cnn(Cc4ccccc4C)c3)no2)c1 | 1.1 | 1 | 70* | 1 | 0 | -7
CS(=O)(=O)N1CCN(c2ccc([N+](=O)[O-])c(SCc3ccco3)c2)CC1 | 0.4 | 4 | -17 | 6 | 1 | 57*
Cc1cccc(C(=O)O/N=C2/CC3CCC2(C)C3(C)C)c1 (stereo unspecified) | 0.9 | 5 | 4 | 11* | 0 | 8
CCOc1ccc2c(c1)S/C(=C\c1cccs1)C(=O)N2 | x | x | -23 | x | x | x
O=c1c2ccccc2nc(-c2ccco2)n1/N=C/c1ccco1 | 0.9 | 4 | 0 | 0 | 1 | 8
O=C(CNC(=O)/C(=C/c1ccccc1)NC(=O)c1ccc(Br)cc1)OCc1ccccc1 | 0.8 | 22 | -3 | -11 | 1 | 18
COc1ccc2c(c1)-c1nc(/N=C/c3ccc(O)c(OC)c3)sc1CC2 | 0.6 | 11 | -9 | 0 | 1 | 36
Cc1ccc(NC(=O)COC(=O)CN2C(=O)C3CCCCC3C2=O)cc1S(=O)(=O)N1CCOCC1 (stereo unspecified) | 1 | 3 | -2 | -3 | 1 | 4
Cc1cc(=O)n2[nH]cnc2n1 | 0.9 | 2 | -8 | -12 | 0 | 8
CSC(=S)N/N=C/c1ccccc1 | 0.3 | 0 | -10 | -3 | 0 | 73*
COC(=O)Cc1c(O)ccn(CCc2ccccc2)c1=O | 0.9 | 2 | 1 | 0 | 0 | 6
CN1C2=CC=CC=CC2=[N+](C)C12C([N+](=O)[O-])=CC(=[N+]([O-])[O-])C=C2[N+](=O)[O-] (stereo unspecified) | x | x | 61* | x | x | x
O=C(c1ccc2nc(-c3ccco3)c(-c3ccco3)nc2c1)N1CCN(c2ccccc2)CC1 | 0.4 | -9 | -24 | -7 | -6 | 56*
O=C(/C=C/Nc1ccc(F)cc1F)c1ccco1 | 1 | 7 | 2 | -7 | 1 | 4
CSc1nc2sc3c(c2c(=O)[nH]1)CCC(C)C3 (stereo unspecified) | 1 | 16 | -9 | -7 | 2 | -2
O=C(O)CCCCCn1c(SCC(=O)c2ccc(O)c(O)c2)nc2ccsc2c1=O | 0.5 | 19 | 3 | 13* | 0 | 50
CC(=O)n1cc([C@H]2C=C(C(=O)N3CCN(Cc4ccc5c(c4)OCO5)CC3)O[C@@H](OCCCCO)C2)c2ccccc21 | 0.4 | 6 | -12 | -1 | 2 | 56*
CC(C)(C)OC(=O)NCc1ccc(NC(=O)c2nc[nH]c2C(=O)N[C@@H](Cc2ccccc2)C(=O)OC(C)(C)C)cc1 | x | x | 1 | x | x | x
COC1=C(N)C(=O)c2nc(-c3nc(C(=O)O)c(C)c(-c4ccc(OC)c(OC)c4O)c3N)ccc2C1=O | 0.3 | 5 | -9 | -3 | 7 | 68*
O=C(Nc1ccc(Nc2ccncc2)cc1)c1ccc([N+](=O)[O-])cc1 | x | x | 2 | x | x | x
